From ChEMBL document CHEMBL4813913, “In vitro identification of imidazo[1,2-a]pyrazine-based antileishmanial agents and evaluation of L. major casein kinase 1 inhibition” (Eur J Med Chem, 2021)

What was measured:
[1] = Selectivity index, ratio of CC50 for human MRC5 cells to IC50 for amastigote stage of Leishmania major (MHOM/IL/81/BNI) infected in BALB/c mouse peritoneal macrophages; assay type: toxicity; settings: read-out: Ratio CC50/IC50
Summary of the method: (§1)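 Selectivity index is CC50 on RAW 264.7 or MRC-5 cells divided by IC50 on intracellular amastigotes.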

[2] = Selectivity index, ratio of CC50 for mouse RAW264.7 cells to IC50 for amastigote stage of Leishmania major (MHOM/IL/81/BNI) infected in BALB/c mouse peritoneal macrophages; assay type: toxicity; settings: read-out: Ratio CC50/IC50; summary of the method: as §1
[3] = Selectivity index, ratio of CC50 for human MRC5 cells to IC50 for amastigote stage of Leishmania infantum (MHOM/FR/2008/LEM5700) infected in mouse RAW264.7 cells; assay type: toxicity, cell-based; settings: read-out: Ratio CC50/IC50; summary of the method: as §1
Leishmania braziliensis = experiment: Antileishmanial activity against amastigote stage of Leishmania braziliensis (MHOM/BR/75/M2903b) infected in mouse RAW264.7 cells assessed as reduction in parasitic proliferation measured by SYBR Green 1 dye based fluorescence assay; assay type: functional, organism-based
Summary of the method: (§2)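 RAW 264.7 macrophages seeded at 100,000 cells/well in DMEM with 10% heat-inactivated FBS, 24 h at 37 °C, 5% CO₂. Infected with plateau-phase promastigotes (parasite:macrophage 16:1) for 24 h. Compounds serially diluted, final 391 nM–100 μM. Amastigote viability read by SYBR Green I after lysis and 3 freeze-thaw cycles. IC50 by nonlinear regression against excipient-treated controls. Miltefosine reference.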

[4] = Selectivity index, ratio of CC50 for human MRC5 cells to IC50 for amastigote stage of Leishmania braziliensis (MHOM/BR/75/M2903b) infected in mouse RAW264.7 cells; assay type: toxicity, cell-based; settings: read-out: Ratio CC50/IC50; summary of the method: as §1
Leishmania infantum = experiment: Antileishmanial activity against amastigote stage of Leishmania infantum (MHOM/FR/2008/LEM5700) infected in mouse RAW264.7 cells assessed as reduction in parasitic proliferation measured by SYBR Green 1 dye based fluorescence assay; assay type: functional, organism-based; settings: MHOM/FR/2008/LEM5700, RAW264.7; summary of the method: as §2
[5] = Selectivity index, ratio of CC50 for mouse RAW264.7 cells to IC50 for amastigote stage of Leishmania donovani (MHOM/ET/67/HU3) infected in mouse RAW264.7 cells; assay type: toxicity, cell-based; settings: read-out: Ratio CC50/IC50; summary of the method: as §1
[6] = Selectivity index, ratio of CC50 for human MRC5 cells to IC50 for amastigote stage of Leishmania amazonensis (MHOM/BR/73/M2269) infected in mouse RAW264.7 cells; assay type: toxicity, cell-based; settings: read-out: Ratio CC50/IC50; summary of the method: as §1
[7] = Selectivity index, ratio of CC50 for human MRC5 cells to IC50 for amastigote stage of Leishmania donovani (MHOM/ET/67/HU3) infected in mouse RAW264.7 cells; assay type: toxicity, cell-based; settings: read-out: Ratio CC50/IC50; summary of the method: as §1
Leishmania amazonensis = experiment: Antileishmanial activity against amastigote stage Leishmania amazonensis (MHOM/BR/73/M2269) infected in mouse RAW264.7 cells assessed as reduction in parasitic proliferation measured by SYBR Green 1 dye based fluorescence assay; assay type: functional, organism-based; settings: MHOM/BR/73/M2269, RAW264.7; summary of the method: as §2
Leishmania major = experiment: Antileishmanial activity against amastigote stage of Leishmania major (MHOM/IL/81/BNI) infected in BALB/c mouse peritoneal macrophages assessed as reduction in parasitic proliferation measured after 4 days by MayGrunwald-Giemsa stain based microscopic method; assay type: functional, organism-based; settings: Peritoneal macrophage, 96 h
Summary of the method: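 BALB/c peritoneal macrophages on glass slides, 1.5×10⁵ cells/mL in RPMI 1640 with 15% FBS, 24 h attachment. Infected with stationary-phase promastigotes (1.5×10⁶/mL) for 24 h at 37 °C, 5% CO₂. Washed, then exposed 4 days to 100, 10, 1, 0.1 μM (DMSO ≤1% final). Methanol-fixed, May-Grunwald-Giemsa stained, amastigotes counted in 100 macrophages per duplicate well. IC50 from amastigotes/macrophage. Run twice.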

[8] = Selectivity index, ratio of CC50 for mouse RAW264.7 cells to IC50 for amastigote stage of Leishmania infantum (MHOM/FR/2008/LEM5700) infected in mouse RAW264.7 cells; assay type: toxicity, cell-based; settings: read-out: Ratio CC50/IC50; summary of the method: as §1
[9] = Selectivity index, ratio of CC50 for mouse RAW264.7 cells to IC50 for amastigote stage of Leishmania amazonensis (MHOM/BR/73/M2269) infected in mouse RAW264.7 cells; assay type: toxicity, cell-based; settings: read-out: Ratio CC50/IC50; summary of the method: as §1
[10] = Cytotoxicity against human MRC5 cells assessed as reduction in cell viability measured after 96 hrs by resazurin assay; assay type: cell-based
Summary of the method: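 Human MRC-5 fibroblasts grown in RPMI 1640 with 10% FBS. Exposed to 100, 10 and 1 μM in triplicate for 96 h. Then 10 μL of 700 μM resazurin added for 4 h and fluorescence read. Value is the mean of triplicates.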

Leishmania donovani = experiment: Antileishmanial activity against amastigote stage of Leishmania donovani (MHOM/ET/67/HU3) infected in mouse RAW264.7 cells assessed as reduction in parasitic proliferation measured by SYBR Green 1 dye based fluorescence assay; assay type: functional, organism-based; settings: MHOM/ET/67/HU3, RAW264.7; summary of the method: as §2
[11] = Selectivity index, ratio of CC50 for mouse RAW264.7 cells to IC50 for amastigote stage of Leishmania braziliensis (MHOM/BR/75/M2903b) infected in mouse RAW264.7 cells; assay type: toxicity, cell-based; settings: read-out: Ratio CC50/IC50; summary of the method: as §1
[12] = Cytotoxicity against mouse RAW264.7 cells assessed as reduction in cell growth measured after 48 hrs by SYBR Green 1 dye based fluorescence assay
Summary of the method: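 RAW 264.7 cells seeded at 100,000 cells/well in DMEM with 10% FBS, 24 h at 37 °C, 5% CO₂. Two-fold serial dilutions, final 49 nM–100 μM, for 48 h. Growth read by SYBR Green I. CC50 by nonlinear regression. Miltefosine reference; untreated cells as growth control.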

CCCCCCCCCCCCCCCCOP(=O)([O-])OCC[N+](C)(C)C [MILTEFOSINE]
selectivity ratio [1]: 25.5
selectivity ratio [2]: 29.9
selectivity ratio [3]: 12.4
IC50 (Leishmania braziliensis): 8.33 µM
selectivity ratio [4]: 4.4
IC50 (Leishmania infantum): 2.96 µM
selectivity ratio [5]: 23.5
selectivity ratio [6]: 8.7
selectivity ratio [7]: 20.1
IC50 (Leishmania amazonensis): 4.22 µM
IC50 (Leishmania major): 1.44 µM
selectivity ratio [8]: 14.5
selectivity ratio [9]: 10.2
CC50 at 96 h [10]: 36.8 µM
IC50 (Leishmania donovani): 1.83 µM
selectivity ratio [11]: 5.2
CC50 at 48 h [12]: 43 µM
